This is a sample that favours compounds with a hit; in the whole collection about 4.2% have one here.
HDAC3 inhib – inhibitors of human histone deacetylase 3; recombinant HDAC3, fluorogenic peptide/trypsin coupled, fluorescence; hit rate 0.15% among 320,000; inhibition, % at 8.3 µM; O15379; in the data active = inhibition above about 26%, passing the limit was not always enough
Target sequence (O15379 whole entry, looked up): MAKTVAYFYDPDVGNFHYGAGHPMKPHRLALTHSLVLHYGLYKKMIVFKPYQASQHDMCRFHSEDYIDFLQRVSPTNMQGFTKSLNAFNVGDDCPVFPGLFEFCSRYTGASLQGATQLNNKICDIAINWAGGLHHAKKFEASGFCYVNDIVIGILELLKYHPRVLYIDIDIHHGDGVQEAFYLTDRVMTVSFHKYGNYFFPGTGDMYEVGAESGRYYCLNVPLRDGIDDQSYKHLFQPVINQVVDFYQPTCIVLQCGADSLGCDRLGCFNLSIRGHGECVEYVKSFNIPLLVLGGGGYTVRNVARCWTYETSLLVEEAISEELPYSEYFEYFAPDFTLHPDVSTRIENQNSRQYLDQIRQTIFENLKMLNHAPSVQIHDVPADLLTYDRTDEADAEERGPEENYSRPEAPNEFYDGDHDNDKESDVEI
AHR act – human AHR activation | activation, % at 5 µM | AID 2796 | hit rate 2.5% among 320,000 | AHR-responsive luciferase reporter cells, luminescence | P35869; in the data active = activation above about 47%;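 note: 0% = vehicle wells and 100% = reference agonist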
SENP1 inh – inhibitors of human SENP1 SUMO protease catalytic domain | recombinant SENP1 catalytic domain, CyPet-SUMO1-YPet FRET cleavage | Q9P0U3 | inhibition, % at 10 µM | hit rate 0.21% among 360,000 | AID 624204;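 active = inhibition at least 30% at 10 µM, raw YFP signal under a set limit, fluorescence ratio 0.5 to 1.5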;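 note: 0% = enzyme with DMSO and 100% = no enzyme wells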
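Controls: no-enzyme wells low, DMSO-plus-enzyme wells high control. Test system: human recombinant His6-tagged SENP1 catalytic domain enzyme. Reagent: SFCypet-SUMO1-SFYpet FRET protein substrate, 25 nM final. Doses: one dose per compound, 10 µM, 0.5% DMSO. Detection: FRET, CFP and YFP emission. Timing: 50 min reaction at room temperature.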
CTSL1 counter-1 – counter-screen for PFM18AAP inhibitors: inhibitors of F. hepatica cathepsin L1; AID 1906; hit rate 0.49% among 300,000; inhibition, % at 5.96 µM; recombinant F. hepatica cathepsin L1, Z-Leu-Arg-MCA fluorescence;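 active = inhibition above the mean of all tested compounds plus 3 SD, set per screening campaign, cut at about 17% in these data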;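 note: 0% = plate median of test compound wells and 100% = 1 µM Z-Phe-Ala-diazomethylketone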
PfM18AAP inh-1 – blocks P. falciparum M18 aspartyl aminopeptidase | recombinant PfM18AAP, H-Glu-NHMec fluorogenic cleavage | inhibition, % at 7.35 µM | hit rate 1.2% among 290,000 | AID 1822;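 active = inhibition above the campaign mean inhibition over all tested compounds plus 3 SD, cut at about 28% in these data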;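 note: 0% = plate median of test compound wells and 100% = 2 mM ZnCl2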
GAA850 FXN act – activators of GAA850 frataxin (FXN) promoter; HEK293 lucGAA850 FXN promoter luciferase reporter, 24 h; percent of 10 µM SAHA response; activation, % at 6 µM; hit rate 0.56% among 360,000; AID 540364;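 active = activation above the average of all compounds screened plus 3 SD, cutoff fixed separately per campaign, cut at about 7.5% in these data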;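 note: 0% = DMSO wells and 100% = 10 µM SAHA wells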
PfM18AAP inh-2 – PfM18AAP inhibition, confirmation. shares compounds with PfM18AAP inh-1. recombinant PfM18AAP, H-Glu-NHMec fluorogenic cleavage. inhibition, % at 7.35 µM. hit rate 28% among 2,400. AID 2170;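 active = mean inhibition over replicate wells above the hit cutoff set for the earlier primary screen, cut at about 29% in these data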;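 note: 0% = median of test compound wells and 100% = 2 mM ZnCl2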
CTSL1 counter-2 – counter-screen for PFM18AAP inhibitors: confirmation of human cathepsin L inhibitors | AID 2178 | shares compounds with PfM18AAP inh-1 | 2,400 tested, under 10 active | purified cathepsin L1, Z-Leu-Arg-MCA fluorescence | inhibition, % at 5.96 µM;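 active = average inhibition across replicates above the hit cutoff set in the earlier primary screen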;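 note: 0% = median of test compound wells and 100% = Z-Phe-Ala-diazomethylketone 1 µM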
Active calls of the source: *; . = not tested or not shown.

SMILES	HDAC3 inhib	AHR act	SENP1 inh	CTSL1 counter-1	PfM18AAP inh-1	GAA850 FXN act	PfM18AAP inh-2	CTSL1 counter-2
COCCCNC(=S)N/N=C/c1ccc(O)cc1O	7	2	7	-1	36*	-2	7	0
CC1(C)CC(=O)C2=C(C1)NC(=O)NC2c1ccc(Cl)cc1 (centres undefined)	0	-2	-9	0	-7	-2	.	.
O=C(NNc1cccc([N+](=O)[O-])c1)/C(=C\c1cccnc1)NC(=O)c1ccccc1	8	2	1	3	46*	-1	10	1
NC(=O)C1CCN(C(=O)COc2ccc(Nc3ccccc3)cc2)CC1	8	3	-2	0	34*	3	-28	0
Cc1cc(C)cc(CC(=O)N2CCC2(C)C(=O)NS(=O)(=O)c2ccccc2)c1 (centres undefined)	.	.	1	.	.	-2	.	.
O=[N+]([O-])c1ccc(N2CCN(c3ccc(O)cc3)CC2)cn1	2	-4	1	0	41*	0	2	-1
CCOc1ccc(NC(=O)c2sc3nc(N4CCOCC4)c4c(c3c2N)CCCC4)cc1	8	-1	-15	1	43*	5	15	5
C=CCn1c(SCC(=O)c2ccc(O)c(O)c2)nnc1-c1ccccc1OC	-7	11	3	-4	49*	1	34*	1
Cc1ccc(NC(=S)c2ccc3ccccc3n2)c(C)c1	8	26	1	0	42*	5	-1	2
COc1ccc(C(=O)NC(C)c2nnc(SCC(=O)NC3CCCC3)n2C)cc1 (centres undefined)	-4	-2	0	-2	4	0	.	.
O=C(Nc1ccc2c(c1)OCO2)c1ccc2sc([C@@H]3O[C@H](CO)[C@H](O)[C@H](O)[C@H]3O)nc2c1	.	.	2	.	.	2	.	.
Cc1ccc(-n2c(O)c(/C=N/n3cnnc3)c3ccccc3c2=O)cc1	1	1	-28	5	71*	2	64*	-2
CCn1c(SCC(=O)c2ccc(O)c(O)c2)nnc1-c1ccccc1	10	2	4	-9	41*	3	27	-5
O=S(=O)(c1ccc(NC(=S)N2CCN(c3ccc(O)cc3)CC2)cc1)N1CCOCC1	7	0	2	-2	34*	1	2	-5
N#C/C(=C\c1coc2ccccc2c1=O)C(N)=S	15	3	-14	0	1	3	.	.
COC(=O)C1C(O)=C(C=NCC(C)N=CC2=C(O)C(C(=O)OC)C(C)(C)CC2=O)C(=O)CC1(C)C (centres undefined)	7	-1	2	-3	47*	1	21	-1
CCNC(=S)NNC(=O)CSc1nc2ccccc2[nH]1	2	15	2	-3	18	0	.	.
O=C(NCCc1ccccc1C(F)(F)F)c1cc(COc2ccccc2)on1	.	.	1	.	.	1	.	.
O=C(c1[nH]c(C(F)(F)F)nc1-c1ccccc1)N1CCN(Cc2c(F)cccc2Cl)CC1	.	.	-1	.	.	.	.	.
COc1ccc(C(=O)/C=C2/Sc3cc4c(cc3N2C)OCO4)cc1	.	12	-28	1	40*	2	-45	2
Cc1ccc(NNC(=O)c2ccc(Cl)cc2)nn1	1	-2	-1	-1	33*	-1	1	1
Cc1nn(-c2ccccc2C(=O)O)c(=O)c2ccccc12	2	14	-1	1	16	1	.	.
COC(=O)C1=C(C)NC(C)=C(C(=O)OC)C1c1ccc(-c2cccc(Cl)c2Cl)o1	11	29	-10	12	-17	5	.	.
Cc1cc(O)c2/c(=N\N)c(-c3csc(C)n3)coc2c1	-3	2	-75	3	71*	2	48*	-1
O=C1[C@@H]2Cc3c([nH]c4ccccc34)C(c3ccccc3)N2C(=O)CN1C1CCN(Cc2ccccc2)CC1 (some centres undefined)	3	12	-19	6	41*	1	-46	2
S=c1[nH]nc(Cc2noc3ccccc23)n1-c1ccccc1	5	-2	1	-1	33*	2	-1	-3
